From ChEMBL document CHEMBL1177742, “Withanolide A and asiatic acid modulate multiple targets associated with amyloid-beta precursor protein processing and amyloid-beta protein clearance” (J Nat Prod, 2010)
Activity calls are given as the source filed them. The rule behind the calls is not given here.

What was measured:
Cortical neurone [1] = test: Cytotoxicity against Sprague-Dawley rat primary cortical neurons assessed as cell morphology at 10 uM after 24 hrs by MAP2 immunostaining; assay type: cell-based
Method in brief: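 Cortical neurons from 1-day-old Sprague-Dawley pups, plated on poly-D-lysine at 1 × 10^6 cells/well in DMEM with 10% horse serum, used at 3–4 days in culture. Treated 24 h alongside DMSO control (0.01% or 0.1%). Fixed in 4% paraformaldehyde, blocked with Triton X-100/BSA, MAP-2 (1:50) overnight at 4 °C, rhodamine secondary, imaged by fluorescence microscopy at 40X.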

Cortical neurone [2] = test: Reduction of BACE1 expression in Sprague-Dawley rat primary cortical neurons after 24 hrs by immunoblot analysis; assay type: functional, cell-based
Method in brief: (§1)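 Primary cortical neurons (1-day-old Sprague-Dawley pups, 3–4 day cultures) treated 24 h at 0–100 μM or 0–10 μM, with DMSO control. Lysed in RIPA, protein quantified by BCA, equal amounts run on 10% Tris–HCl gels, nitrocellulose transfer. BACE1 and ADAM10 antibodies each 1:1000 overnight at 4 °C, HRP secondary, chemiluminescence. Mature ADAM10 is the ~60 kDa band. Bands normalized to actin; mean ± S.D., n=3, Student's t-test.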

Cortical neurone [3] = test: Induction of ADAM10 activation in Sprague-Dawley rat primary cortical neurons after 24 hrs by immunoblot analysis; assay type: functional, cell-based; method in brief: as §1
Cortical neurone [4] = test: Induction of matured ADAM10 level in Sprague-Dawley rat primary cortical neurons after 24 hrs by immunoblot analysis; assay type: functional, cell-based; method in brief: as §1
Cortical neurone [5] = test: Induction of IDE levels in Sprague-Dawley rat primary cortical neurons at 5 to 100 uM after 24 hrs by immunoblot analysis; assay type: functional, cell-based; conditions: 1 to 10 uM, in the assay text read “1 to 10 uM” for “5 to 100 uM”
Method in brief: (§2)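 Cortical neurons from neonatal Sprague-Dawley rats treated 24 h at 0, 5, 20, 100 μM or 0, 1, 5, 10 μM, with DMSO control. Lysates were immunoblotted on 10% Tris–HCl gels with IDE or NEP antibody (1:1000, 4 °C overnight), nitrocellulose transfer, HRP detection. Intensities normalized to actin; mean ± S.D. of three independent experiments, Student's t-test.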

Cortical neurone [6] = test: Induction of NEP levels in Sprague-Dawley rat primary cortical neurons at 5 uM after 24 hrs by immunoblot analysis; assay type: functional, cell-based; method in brief: as §2
Cortical neurone [7] = test: Cytotoxicity against Sprague-Dawley rat primary cortical neurons assessed as cell death at 100 uM after 24 hrs by MAP2 immunostaining; assay type: cell-based
Method in brief: (§3)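 Neurons from 1-day-old pups were plated at 1 × 10^6 cells/well on poly-D-lysine in DMEM with 10% horse serum, 25 mM glucose, 10 mM HEPES, 2 mM glutamine and antibiotics. Day 3–4 cultures were treated 24 h (vehicle 0.1% DMSO), fixed in 4% paraformaldehyde, blocked (0.1% Triton X-100, 1% BSA), stained with MAP-2 1:50 overnight at 4 °C plus rhodamine secondary, and imaged by fluorescence microscopy (40X).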

Cortical neurone [8] = test: Cytotoxicity against Sprague-Dawley rat primary cortical neurons assessed as cell morphology at 100 uM after 24 hrs by MAP2 immunostaining; assay type: cell-based; method in brief: as §3
Cortical neurone [9] = test: Induction of IDE levels in Sprague-Dawley rat primary cortical neurons after 24 hrs by immunoblot analysis; assay type: functional, cell-based; method in brief: as §2
Cortical neurone [10] = test: Induction of IDE levels in Sprague-Dawley rat Alzheimer's disease model primary cortical neurons after 24 hrs by immunoblot analysis; assay type: functional, cell-based
[11] = tested on: ADAM10 (alpha-secretase) (Rattus norvegicus); test: Increase in alpha-secretase activity in Sprague-Dawley rat primary cortical neurons assessed as increase in C83 level by immunoblot analysis; conditions: Cerebral cortex neuron
[12] = tested on: ADAM10 (alpha-secretase) (Rattus norvegicus); test: Increase in alpha-secretase activity in Sprague-Dawley rat primary cortical neurons assessed as increase in sAPPalpha level by immunoblot analysis; conditions: Cerebral cortex neuron

SMILES | Activity (Cortical neurone [1]) | Activity (Cortical neurone [2]) | Activity (Cortical neurone [3]) | Activity (Cortical neurone [4]) | Activity (Cortical neurone [5]) | Activity (Cortical neurone [6]) | Activity (Cortical neurone [7]) | Activity (Cortical neurone [8]) | Activity (Cortical neurone [9]) | Activity (Cortical neurone [10]) | Activity [11] | Activity [12]
C[C@H]1[C@H](C)CC[C@]2(C(=O)O)CC[C@]3(C)C(=CC[C@@H]4[C@@]5(C)C[C@@H](O)[C@H](O)[C@@](C)(CO)[C@@H]5CC[C@]43C)[C@H]12 [ASIATIC ACID] | Non-toxic | Dose-dependent effect | Dose-dependent effect | Dose-dependent effect | inactive | Active |  |  |  |  |  | 
CC1=C(C)C(=O)O[C@@H]([C@](C)(O)[C@H]2CC[C@H]3[C@@H]4[C@@H]5O[C@@H]5[C@@]5(O)CC=CC(=O)[C@]5(C)[C@H]4CC[C@]23C)C1 [WITHANOLIDE A] |  | Dose-dependent effect | Dose-dependent effect | Dose-dependent effect |  |  | Non-toxic | Non-toxic | Dose-dependent effect | Active | Active | Active
